Test [1] has as its target Serine/threonine-protein kinase AKT (Homo sapiens, UniProt P31751+Q9Y243+P31749). The test can be described thus: Inhibition of Akt (proto-oncogenic serine/threonine PKB) kinase. It counts as protein assay.
Another test deals with MCF7. As to the kind of experiment: Tested in vitro for their inhibitory activity against MCF-7(breast) cell line. The format is functional, cell-based. The settings on record: Homo sapiens. Summed up:
(§1)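 Cells were seeded at 30 000 per well in DMEM with 10% FBS, and drugs were added 16 h later. Growth continued for 3 days in DMEM/10% FBS with or without a range of drug concentrations. Cells were then counted on a hemocytometer to give growth-inhibition IC50.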

Test [2] is described as follows: Inhibition of murine p100/p85 PI3-K (phosphatidylinositol 3-kinase). Also noted: species or system Mus musculus.
The subject of a further test is HT-29. As to the kind of experiment: Tested in vitro for their inhibitory activity against HT-29 (colon) cell line. It counts as functional, cell-based. The settings on record: Homo sapiens. Summed up:
as §1

A further test has as its system HeLa. The test can be described thus: Tested in vitro for their inhibitory activity against Hela(cervical) cell line. As to conditions: Homo sapiens. The format is functional, cell-based. The procedure, abridged:
as §1

A further test concerns PC-3. The test can be described thus: Tested in vitro for their inhibitory activity against PC-3(prostate) cell line. The format is functional, cell-based. The settings on record: Homo sapiens. Summed up: as §1

Some results are limits rather than exact numbers.

The text below walks through data of ChEMBL document CHEMBL1133107, “3-(Hydroxymethyl)-bearing phosphatidylinositol ether lipid analogues and carbonate surrogates block PI3-K, Akt, and cancer cell growth” (J Med Chem, 2000).

The IC50 is the midpoint of a concentration-inhibition curve. Higher therefore signals a need for much substance.

Consider `CCCCCCCCCCCCCCCCCCOC[C@H](COC(=O)O[C@@H]1[C@H](O)[C@H](CO)[C@@H](O)[C@H](O)[C@@H]1O)OC`, for which the IC50 in test [1] was determined as 5 µM; in the test with MCF7, 1.2 µM; in test [2] it was 83 µM; in the test on HT-29 it was 10 µM; in the test with HeLa, 2.5 µM; with PC-3, 2 µM.
For `CCCCCCCCCCCCCCCCCCOC[C@H](COP(=O)(O)O[C@@H]1[C@H](O)[C@H](CO)[C@@H](O)[C@H](O)[C@@H]1O)OC`, the IC50 turned out to be 7.8 µM in test [1]; 5 µM with MCF7; 31 µM in test [2]; 4.5 µM in the test on HT-29; 1 µM in the test with HeLa; 4 µM with PC-3.
For the compound `CCCCCCCCCCCCCCCCCCOC[C@H](COC(=O)O[C@H]1[C@@H](O)[C@@H](O)[C@H](O)C[C@H]1O)OC`, the IC50 in test [1] worked out at 12.5 µM; in the test with MCF7, 12 µM; in test [2], 15.5 µM; in the test on HT-29, 2.5 µM; in the test on HeLa it was 30 µM; with PC-3, 7 µM.
For the compound `CCCCCCCCCCCCCCCCCCOC[C@H](COP(=O)(O)O[C@@H]1[C@H](O)[C@@H](CO)[C@@H](O)[C@H](O)[C@@H]1O)OC`, the IC50 in test [1] is 9.1 µM; in the test with MCF7, 2 µM; in test [2], 18.5 µM; in the test on HT-29, 7.5 µM; in the test on HeLa, 7.5 µM; in the test on PC-3 it was 2 µM.
As to `CCCCCCCCCCCCCCCCCCOC[C@H](COP(=O)(O)O[C@H]1[C@@H](O)[C@@H](O)[C@H](O)C[C@H]1O)OC`, the IC50 in the test with MCF7 was found to be 7.2 µM; in test [2], 14.8 µM; in the test on HeLa, 7 µM.
With `CCCCCCCCCCCCCCCCCCOC[C@H](COC(=O)O[C@@H]1[C@H](O)[C@@H](CO)[C@@H](O)[C@H](O)[C@@H]1O)OC`, the IC50 in test [1] is 32 µM; with MCF7, 12.5 µM; in test [2], 21.3 µM; with HT-29 it was 12 µM; in the test with HeLa, above 20 µM; with PC-3, 10 µM.
